Test [1] addresses T1, Aromatase (Homo sapiens, UniProt P11511).
T1 sequence (P11511 whole entry): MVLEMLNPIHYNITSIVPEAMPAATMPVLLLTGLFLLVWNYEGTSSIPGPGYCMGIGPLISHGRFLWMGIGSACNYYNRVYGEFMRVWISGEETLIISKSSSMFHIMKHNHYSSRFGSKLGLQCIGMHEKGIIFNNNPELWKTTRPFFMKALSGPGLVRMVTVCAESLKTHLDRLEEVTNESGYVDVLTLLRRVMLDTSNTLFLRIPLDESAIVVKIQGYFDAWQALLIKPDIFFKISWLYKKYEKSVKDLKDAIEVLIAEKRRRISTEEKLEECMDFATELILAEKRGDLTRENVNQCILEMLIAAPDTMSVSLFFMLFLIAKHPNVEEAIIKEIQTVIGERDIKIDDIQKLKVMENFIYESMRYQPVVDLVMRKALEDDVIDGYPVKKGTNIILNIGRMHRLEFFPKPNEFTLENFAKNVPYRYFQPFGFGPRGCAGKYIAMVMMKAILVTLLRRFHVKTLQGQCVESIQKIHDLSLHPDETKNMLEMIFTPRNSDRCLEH

For the next test, the system named is RAW264.7. The test is described as follows: Antiinflammatory activity in mouse RAW264.7 cells assessed as inhibition of LPS-induced NO production at 40 uM preincubated for 30 mins before LPS challenge by Griess method.
The target of test [2] is T1, Aromatase. To be noted: 2 h, read-out: Imax.
In test [3] the target is NAD(P)H dehydrogenase [quinone] 1 (Mus musculus) (UniProt Q64669). The test is described as follows: Induction of QR1-mediated cytoprotective activity in mouse Hepa-1c1c7 cells at 50 uM assessed as cell survival. In kind it is cell-based.
Chain of NAD(P)H dehydrogenase [quinone] 1 (Mus musculus) (Q64669 whole entry): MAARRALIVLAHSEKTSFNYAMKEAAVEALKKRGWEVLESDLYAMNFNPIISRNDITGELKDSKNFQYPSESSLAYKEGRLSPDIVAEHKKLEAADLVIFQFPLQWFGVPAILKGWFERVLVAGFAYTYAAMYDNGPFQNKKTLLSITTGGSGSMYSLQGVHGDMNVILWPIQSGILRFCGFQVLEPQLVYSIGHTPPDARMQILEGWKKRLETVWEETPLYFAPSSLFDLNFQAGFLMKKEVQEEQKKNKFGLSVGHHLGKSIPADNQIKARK
The subject of test [4] is Radical scavenging activity. The test is described as follows: Antioxidant activity assessed as DPPH free radical scavenging activity at 400 uM after 30 mins by spectrophotometry. The test is classed as functional.
The test system of the next test is MCF7. Put plainly: Antiproliferative activity against human MCF7 cells after 72 hrs by SRB assay. The test is classed as functional, cell-based. Conditions: MCF7, 72 h. In outline: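 MCF-7 breast cancer cells exposed to serially diluted compounds (DMSO) for 72 h at 37 °C in CO2 incubator; fixed with 10% trichloroacetic acid, stained with 0.4% SRB, OD read at 515 nm. Zero-day control of 1 × 10^4 cells per well processed after 30 min. Survival = (OD test − OD zero-day)/(OD control − OD zero-day) × 100; IC50 from survival.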

Test [5] concerns the target NAD(P)H dehydrogenase [quinone] 1 (Mus musculus) (UniProt Q64669). The test is described as follows: Induction of QR1-mediated cytoprotective activity in mouse BPrc1 cells at 50 uM assessed as cell survival. The test is classed as cell-based.
For test [6] the target is unchanged. The test is described as follows: Induction of QR1-mediated cytoprotective activity in mouse TAOc1 mutant Hepa cells at 50 uM assessed as cell survival. The test is classed as cell-based.
The test system of the next test is HEK293. Put plainly: Inhibition of TNFalpha-activated NF-kappaB expressed in HEK293 cells at 50 uM by luciferase reporter gene assay. In kind it is cell-based.

Some results are limits rather than exact numbers.

As to `Clc1ccc(-c2nsc(-c3ccc(Cl)c(Cl)c3)n2)cc1Cl`, the IC50 was greater than 50 µM on Aromatase [1] and 23.5 µM in the test on MCF7. Also, the inhibition at 40 µM in the test on RAW264.7 amounted to 21.5%. Besides, the inhibition at 50 µM at Aromatase [2] was 23%. In addition, the Survival in test [3] was 80%. For the same compound, the inhibition in test [4] was determined as 9.6%.
`Brc1ccc(-c2nsc(-c3ccc(Br)cc3)n2)cc1`: the IC50 on Aromatase [1] is greater than 50 µM. Besides, the inhibition at 40 µM in the test with RAW264.7 was 17.1%. Moreover, the inhibition at 50 µM at Aromatase [2] turned out to be 37.4%. Further, the values for the Survival in test [3], in test [5] and in [6] were 87%, 60.3% and 80.1%, respectively. Also, the inhibition was found to be 0.8% in test [4] and 0% with HEK293.
For `N#Cc1cccc(-c2nsc(-c3cccc(C#N)c3)n2)c1`, on Aromatase [1], the IC50 is greater than 50 µM. In the test with RAW264.7, the inhibition at 40 µM worked out at 26.4%. For the same compound, the inhibition at 50 µM on Aromatase [2] amounted to 22.1%. Besides, the Survival in test [3] turned out to be 57.9%. Further, the inhibition in [4] worked out at 1.4%.
In the same order, the values of `Cc1ccc(-c2nsc(-c3ccc(C)cc3)n2)cc1` are greater than 50 µM, 9.6%, 21.3%, 96.8% and 7.2%.
At Aromatase [1], `c1ccc2cc(-c3nsc(-c4ccc5ccccc5c4)n3)ccc2c1` had an IC50 greater than 50 µM. The inhibition at 40 µM in the test on RAW264.7 came to 0.5%. The inhibition at 50 µM on Aromatase [2] is 15.8%. For the same compound, the Survival in test [3] is 88.8%; in test [5] it was 98.1%; in test [6], 96.9%. For the same compound, the inhibition in test [4] is 1.1%.
Consider `O=[N+]([O-])c1ccc(-c2nsc(-c3ccc([N+](=O)[O-])cc3)n2)cc1`, for which, on Aromatase [1], the IC50 is greater than 50 µM. Moreover, the inhibition at 40 µM with RAW264.7 was 1.6%. Also, the inhibition at 50 µM at Aromatase [2] stood at 29.4%. Further, in [3], the Survival was found to be 78.9%. Moreover, the inhibition in test [4] was 7.3%.
On to `CCCCc1ccc(-c2nsc(-c3ccc(CCCC)cc3)n2)cc1`, for which the IC50 at Aromatase [1] is greater than 50 µM. Moreover, the inhibition at 40 µM in the test on RAW264.7 is -3.5%. The inhibition at 50 µM on Aromatase [2] turned out to be 35.5%. For the same compound, in [3], the Survival came to 100%. For the same compound, in [4], the inhibition is 2.1%.
On to `FC(F)(F)c1ccc(-c2nsc(-c3ccc(C(F)(F)F)cc3)n2)cc1`, for which the IC50 at Aromatase [1] is greater than 50 µM. For the same compound, in the test on RAW264.7, the inhibition at 40 µM was 8.5%. In addition, the inhibition at 50 µM on Aromatase [2] is 41%. For the same compound, the figures for the Survival in test [3], in test [5] and in test [6] were 97.9%, 71% and 91%, respectively. The values for the inhibition (in [4]; in the test on HEK293) were 2.5% and 0%, respectively.
In the case of `Cc1ccc(-c2nsc(-c3ccc(C)cc3Br)n2)c(Br)c1`, the IC50 on Aromatase [1] was greater than 50 µM. In the test on RAW264.7, the inhibition at 40 µM is 25%. Also, on Aromatase [2], the inhibition at 50 µM is 48.3%. For the same compound, the Survival in test [3] was found to be 49.6%. The inhibition stood at 3.4% in test [4] and 0% with HEK293.
For the compound `N#Cc1ccc(-c2nsc(-c3ccc(C#N)cc3)n2)cc1`, the IC50 is greater than 50 µM against Aromatase [1] and 31.3 µM with MCF7. In addition, the inhibition at 40 µM in the test on RAW264.7 was -0.4%. The inhibition at 50 µM at Aromatase [2] came out at 38.5%. For the same compound, the Survival in [3] was 46.2%. Moreover, in test [4], the inhibition worked out at 6%.
Turning to `Fc1cccc(-c2nsc(-c3cccc(F)c3)n2)c1`, the IC50 at Aromatase [1] was greater than 50 µM; in the test with MCF7 it was 34.5 µM. For the same compound, in the test on RAW264.7, the inhibition at 40 µM was found to be 3.2%. The inhibition at 50 µM on Aromatase [2] is 41.8%. Moreover, the Survival in [3] is 77.6%; in test [5], 73.5%; in [6], 77.1%. Moreover, the inhibition in test [4] was 1.3%.
As to `COc1ccc(-c2nsc(-c3ccc(OC)cc3)n2)cc1`, the IC50 on Aromatase [1] was greater than 50 µM; with MCF7, 17.4 µM. Further, the inhibition at 40 µM in the test on RAW264.7 worked out at 1.7%. Besides, the inhibition at 50 µM at Aromatase [2] is 11.1%. The Survival in test [3] was determined as 94.2%. In addition, the inhibition in test [4] amounted to 3.1%.
On to `Oc1ccc(/C=C/c2cc(O)cc(O)c2)cc1`, for which the Survival was 88.7% in [3], 86.3% in test [5] and 86.3% in test [6].
As for `Cc1cc(Br)ccc1-c1nsc(-c2ccc(Br)cc2C)n1`, the values for the 50% inhibitory concentration (IC50) against Aromatase [1] and with MCF7 were greater than 50 µM and 39.8 µM, respectively. Besides, in the test on RAW264.7, the inhibition at 40 µM is 23.3%. Further, the inhibition at 50 µM at Aromatase [2] is 47.8%. Further, the Survival in test [3] is 71.3%; in test [5] it was 95.9%; in test [6], 68.6%. Moreover, the inhibition in test [4] was found to be 2.2%; in the test on HEK293 it was 6.7%.
Regarding `Ic1ccc(-c2nsc(-c3ccc(I)cc3)n2)cc1`, the half-maximal inhibitory concentration (IC50) against Aromatase [1] was greater than 50 µM. In addition, the inhibition at 40 µM with RAW264.7 came to 20.3%. Moreover, the inhibition at 50 µM on Aromatase [2] amounted to 36.7%. Also, the Survival in test [3] is 105%. For the same compound, the inhibition in the test on HEK293 turned out to be 0%.
With `Clc1ccc(-c2nsc(-c3ccc(Cl)cc3Cl)n2)c(Cl)c1`, the 50% inhibitory concentration (IC50) at Aromatase [1] is greater than 50 µM. The inhibition at 40 µM in the test with RAW264.7 came out at 25%. In addition, on Aromatase [2], the inhibition at 50 µM is 40.3%. Moreover, the values for the Survival in test [3], in test [5] and in [6] were 30.6%, 89.8% and 82.4%, respectively. Besides, the inhibition in test [4] stood at 2.9%.
In the case of `Oc1ccc(CCc2cc(O)cc(O)c2)cc1` [DIHYDRORESVERATROL], the IC50 is greater than 50 µM at Aromatase [1] and 30.3 µM with MCF7. Further, in the test with RAW264.7, the inhibition at 40 µM was 36.2%. Further, the inhibition at 50 µM at Aromatase [2] amounted to 37.8%. Besides, the Survival in test [3] turned out to be 82.6%. Also, the inhibition in [4] worked out at 14.7%; with HEK293, 16.7%.
For the compound `Brc1ccccc1-c1nsc(-c2ccccc2Br)n1`, the figures for the IC50 against Aromatase [1] and in the test with MCF7 were greater than 50 µM and 35 µM, respectively. Moreover, the inhibition at 40 µM with RAW264.7 was 9.1%. Also, at Aromatase [2], the inhibition at 50 µM is 44.8%. In addition, the Survival in test [3] was 72.5%; in [5], 100%; in [6], 99.1%. Moreover, the inhibition was found to be 1.8% in [4] and 0% in the test on HEK293.
`Fc1ccc(-c2nsc(-c3ccc(F)cc3)n2)cc1`: the IC50 against Aromatase [1] was greater than 50 µM; in the test on MCF7, 18.8 µM. In the test on RAW264.7, the inhibition at 40 µM amounted to 22.2%. On Aromatase [2], the inhibition at 50 µM was found to be 45.2%. Moreover, the Survival in [3] was 96.3%; in test [5] it was 86.4%; in [6], 83%. Besides, the inhibition in [4] was determined as 6.9%; in the test on HEK293 it was 0%.
Regarding `Fc1ccccc1-c1nsc(-c2ccccc2F)n1`, the IC50 at Aromatase [1] was greater than 50 µM; with MCF7 it was 31.4 µM. Further, the inhibition at 40 µM in the test with RAW264.7 was 24.6%. Also, on Aromatase [2], the inhibition at 50 µM worked out at 53.2%. For the same compound, the Survival came to 86.2% in [3], 88.4% in test [5] and 82.5% in test [6]. Moreover, the inhibition in [4] worked out at 3.8%.
In the case of `FC(F)(F)c1ccccc1-c1nsc(-c2ccccc2C(F)(F)F)n1`, the IC50 against Aromatase [1] is greater than 50 µM. For the same compound, the inhibition at 40 µM with RAW264.7 turned out to be 6.7%. Also, the inhibition at 50 µM on Aromatase [2] turned out to be 21.6%. For the same compound, the Survival was determined as 88.8% in test [3], 81% in test [5] and 89.8% in test [6]. In addition, the values for the inhibition (in test [4]; in the test with HEK293) were 2.9% and 0%, respectively.
